# Reference: ChEMBL document CHEMBL4513216, “Probing the Open Global Health Chemical Diversity Library for Multistage-Active Starting Points for Next-Generation Antimalarials” (ACS Infect Dis, 2020)
# Assay: Toxicity liver stage against HepG2, at 10uM
# Format: cell-based
# Parameters: test concentration 10 uM, cell line HepG2-A16-CD81EGFP
# Conditions: human, HepG2-A16-CD81EGFP cells; read-out: INHIBITION
# In short: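 Uninfected HepG2-A16-CD81EGFP cells, 3 × 10^3 per well, 1536-well, plated on prespotted compound at 10 μM final, parasite-free screening media added to match infected plates; puromycin 10 μM positive, DMSO 0.5% negative; run in parallel with 48 h PbLuc assay at 37 °C, 5% CO2; viability by CellTiter-Glo luminescence, normalized to controls.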
row,SMILES,cytotoxicity at 10 µM [%]
1,COCCOCCCC(=O)N1CCC(Cc2ccccc2OC)CC1,7.28
2,CCN(Cc1cnc(C)cn1)C1CCN(c2ccccc2)C1=O (centres undefined),4.81
3,Cc1nc(C)n(CC2CCCN2CCCOc2ccc(F)cc2)n1 (centres undefined),-6.72
4,O=C(NCCc1ccccn1)[C@@]12CCO[C@@H]1CCN(c1ncccn1)C2,4.26
5,Cc1cnc2n(c1=O)C(CC(=O)NCc1ccc(Cl)cc1)CS2 (centres undefined),-5.55
6,O=C(c1ccncn1)N1C[C@H]2CCC[C@@]2(COCC2CCOCC2)C1,-79.2
7,CC(Cn1cccn1)NC(=O)NCCCN1CCc2ccccc21 (centres undefined),-0.449
8,COc1cc(CNC(C)Cn2cccn2)cc(OC)c1OC (centres undefined),-4.23
9,CC(C)N(C)C(=O)C1=NOC2(CCN(C(=O)NCc3cccnc3)C2)C1 (centres undefined),-3.75
10,CC(C)(C)c1noc(CCC(=O)N(CC2CCOC2)C2CC2)n1 (centres undefined),2.66
11,Cn1c(=O)[nH]c(=O)c2cc(C(=O)N3CCCC3C3CCCC3)cnc21 (centres undefined),14
12,CC(C)CC1SCC(=O)Nc2c1cnn2-c1ccc(F)cc1 (centres undefined),6.82
13,CS(=O)(=O)N1CCC2(CCN(C(=O)c3cccnc3)CC2)C1,3.59
14,c1ccc2c(CC3CN(Cc4nccs4)CCO3)cccc2c1 (centres undefined),1.31
15,OCCCN1CCCC1c1nc(Cc2ccc(F)cc2)no1 (centres undefined),-4.58
16,Cc1cc(CN2CCN(C(=O)NC(C)Cn3cccn3)CC2)no1 (centres undefined),-7.45
17,Cc1cccc(OCCCNC(=O)NC(C)c2nncn2C)c1 (centres undefined),-7.5
18,COCC(Nc1nc(N(C)C)nc2c1CCNCC2)c1ccccn1 (centres undefined),1.58
19,CC(C)N1C(=O)CN(CCOCCO)CC1(C)C,1.94
20,CCC(C)N(Cc1ccsc1)C(=O)c1ccc2[nH]nnc2c1 (centres undefined),13.3
21,O=C(NC1CC1)[C@@H]1CCO[C@@H]2CCN(Cc3ccco3)C[C@H]21,-86.6
22,CCc1cc(N[C@H]2CCC[C@H]2O)n2nccc2n1,-4

row,SMILES,cytotoxicity at 10 µM [%]
1,CC(C)CC(NC(=O)c1cc(C2CC2)n[nH]1)c1ncnn1C (centres undefined),4.93
2,CCN(CC)Cc1cc(C(=O)N2CC(C)(C)[C@@](C)(O)C2)c(C)o1,1.07
3,Cc1ccc(-c2ncc(C(=O)N3CCCC(CCN)C3)c(O)n2)cc1 (centres undefined),-7.98
4,NC(=O)C1CCCN1C1CCN(C(=O)c2cccc3c2OCO3)CC1 (centres undefined),-0.353
5,CN(Cc1ccc(Cl)s1)C(=O)Nc1ccc(N(C)C)nc1,-1.73
6,O=C1CCCCCN1Cc1cccc(OC(F)F)c1,-6.4
7,CCN1CC2(CC1=O)CN(C(C)=O)CCN(S(C)(=O)=O)C2 (centres undefined),0.38
8,CN1CCc2[nH]cnc2C12CCN(Cc1ccc3nsnc3c1)CC2,5.05
9,COCCO[C@@H]1CCN(C(=O)c2ccc[nH]2)[C@H]1Cc1cnn(C)c1,-71.7
10,COc1cccc(CN2CCC3(CC2)CCN(C(=O)[C@@H]2CCCO2)C3)c1,0.523
11,O=C(NCC(O)c1ccc(F)c(F)c1)c1cccnc1OCC(F)(F)F (centres undefined),-10.2
12,O=C(NCC(O)c1cccc(O)c1)C1CCN(C2CCCCC2)CC1 (centres undefined),7.16
13,CC(=O)N1CCCC1c1cccc(C)c1C (centres undefined),10.8
14,NC(=O)C1CCN(CCc2ccc(NCc3cscn3)cc2)CC1,3.69
15,Cc1nn(C)cc1-c1ccnc(N2CCCN(CC(C)C)CC2)n1,4.26
16,CC(C)Cc1nc(CN2CCN(CC(O)c3ccccc3)CC2)no1 (centres undefined),-14.4
17,N#Cc1cccc(N2CCC(CO)(CCCc3ccccc3)CC2)n1,-45.7
18,CNc1nc(C(=O)N2C[C@@H]3CCN(C)[C@@H]3C2)cs1,-10.8
19,Cc1nn(C)c2ncc(NC(=O)N3CCCCCC3)cc12,4.87
20,CCOC(=O)c1nc(CC(=O)Nc2ccc3cc[nH]c3c2)no1,7.12
21,O=C(NCCc1nncn1C1CC1)C1(c2ccccc2)CCC1,5.36
22,CCOc1nn(CC)cc1-c1nnc(SCc2ccccn2)n1C,-2.95

row,SMILES,cytotoxicity at 10 µM [%]
1,Cn1cc(CN2CCC3(CC2)CCN(C(=O)c2cscn2)CC3)cn1,-0.937
2,O=C(c1cnc2ccccn12)N1CCCC(c2ccn[nH]2)C1 (centres undefined),-5.28
3,COCCCNC(=O)c1c[nH]c2ccc(OC)cc12,-4.76
4,FC1(F)CCNCC12CCN(c1ncccn1)C2 (centres undefined),6.65
5,CN(C)c1ncnc2c1CCN(Cc1nccs1)CC2,6.1
6,CCOC(=O)NCc1nn(CCN2CCCC2)c(=O)c2ccccc12,9.66
7,Cn1cc(CN2C[C@@H]3COC[C@]3(COCC3CC3)C2)cn1,-112
8,CCN(Cc1ccccc1)C(=O)CN1CCCCC1Cn1cncn1 (centres undefined),7.15
9,CC(NC(=O)c1cc2n(n1)CCCN(C)C2)c1cn2ncsc2n1 (centres undefined),-6.73
10,O=C1CCC2(CCN(Cc3ncccn3)CC2)CN1CCCO,-8.11
11,Cc1noc(C)c1CN1C[C@@H]2CN(C(=O)c3cscn3)C[C@@H]2C1,-3.09
12,O=S1(=O)CCC(n2cc(CNc3ccccc3Br)cn2)C1 (centres undefined),-4.9
13,Cc1noc(C)c1-c1ccnc(C2CCN(S(=O)(=O)N(C)C)CC2)c1,-25
14,Cc1nc(-c2cn(CCN)nn2)n(-c2ccc3c(c2)CCC3)n1,2.86
15,CCN(CC)C(=O)CCNC(=O)N(C)Cc1ccc(SC)c(OC)c1,-7.9
16,Cc1nn(C)c2nc(N3CCC(C(O)c4ccccn4)CC3)sc12 (centres undefined),22.2
17,O=C(c1ncccn1)N1C[C@@H]2COC[C@]2(c2nnc(C3CC3)o2)C1,-1.31
18,CCCOC1Sc2nnc(C)n2N=C1c1ccccc1 (centres undefined),1.57
19,COc1ncccc1C(=O)Nc1nc2c(s1)CN(S(=O)(=O)C1CC1)CC2,-9.04
20,CCC(NCc1ccccc1)c1ccccc1OCC(=O)NC (centres undefined),16.2
21,c1cnc(NCc2nnn3c2CN(Cc2ccco2)CCC3)nc1,9.08
22,Cc1ccc(S(=O)(=O)c2ncccc2CN2CCN(CCO)CC2)cc1,-49.1

row,SMILES,cytotoxicity at 10 µM [%]
1,CCOc1ccc(CC(=O)N2CCN(c3nccn3CC)CC2)cc1,11.1
2,Cc1nc(O)cc(C2CCN(C(=O)c3[nH]nc4c3CC(C)CC4)CC2)n1 (centres undefined),3.06
3,O=C(c1ncccn1)N1C[C@@H]2CN(Cc3cccnc3)CCO[C@@H]2C1,7.67
4,Cc1ccc(F)cc1CC(=O)N(CCN1CCOCC1)Cc1ccco1,-3.91
5,CCC(C)N(Cc1sccc1C)C(=O)c1ccc2cccnc2n1 (centres undefined),2.05
6,Cc1cc(C)n(CC2CCN(CC(O)COc3ccccc3)CC2)n1 (centres undefined),-5.58
7,Cc1cc(C)cc(-c2cccc(CC3(C(=O)O)CCOCC3)c2)c1,-4.04
8,Cc1nn(C)c(C)c1CN(C)S(=O)(=O)c1c(C)n[nH]c1C,-2.32
9,O=C(CN1CCCC1Cn1cncn1)Nc1ccc(Cl)cn1 (centres undefined),-5.89
10,c1cc(-c2cnc(C3CCNCC3)cn2)n[nH]1,-2.78
11,CCc1noc(C)c1C(=O)N1CCCN(Cc2csc(C)n2)CC1,-2.81
12,CCc1nnc(CN2CCc3cnc(C)nc3C2)o1,-4.04
13,Cn1cc(C2CCCN2Cc2csc(C3CCCC3)n2)cn1 (centres undefined),8.3
14,Cc1nc(CN2CCOCC3(CCN(c4ncccn4)CC3)C2)cs1,14.9
15,COc1ncccc1C(=O)N1CC[C@H]2C[C@@H](c3ccncn3)O[C@@H]2C1,-2.24
16,CS(=O)(=O)c1ccc2c(c1)nc1n2[C@@H](CNCc2cccnc2)COC1,-2.68
17,CC(C)n1nc2c(cc1=O)CN(CC1CCCCO1)CC2 (centres undefined),14.5
18,CC[C@H]1CN(C(=O)c2cccnc2)CC[C@H]1CC(=O)NCCOC,5.26
19,Cc1ccc2oc(=O)n(CCC(=O)N3CCCC4(CNC(=O)O4)C3)c2c1 (centres undefined),-6
20,Cc1nn(C)c(C)c1C1CCCN1Cc1ccc(C(N)=O)cc1 (centres undefined),-1.01
21,O=C1CCC2(CCN(Cc3ccc(F)cc3)CC2)N1CCN1CCCC1,-4.72
22,COc1ccccc1[C@@H]1CN(Cc2csc(C(C)=O)c2)C[C@H]1C(=O)O,-4.75

row,SMILES,cytotoxicity at 10 µM [%]
1,Cc1ccc(C(=O)N2CC[C@@]3(O)CCN(C(=O)N(C)C)C[C@H]3C2)cc1Cl,-45.5
2,COc1ccccc1CN1CC[C@H]2C[C@H](C(=O)N3CCCC3)O[C@H]2C1,-2.24
3,CNC(=O)c1cc2c(nc1NCC(C)C)CCN(CC1CC1)CC2,-158
4,O=C1Nc2ccccc2CN(CC2CCCC2)C12CCNC2 (centres undefined),7.83
5,CCC1CN(CC(=O)NCCN2CCCCCC2)c2ccccc2S1 (centres undefined),-1.14
6,Cc1nccc(CN2CCC(c3nnsc3S(C)(=O)=O)CC2)n1,2.86
7,Cn1cc(CN2CCCC3(CCN(Cc4ccncc4)C3=O)C2)cn1 (centres undefined),8.68
8,Cc1ccc(C(=O)Nc2cn[nH]c2)cc1,-8.83
9,O=C(CC1CC1)N[C@@H]1CN(Cc2ccco2)C[C@@H]2CCCO[C@@H]21,-1.63
10,CCc1ccsc1C(=O)N1CCN(CCN2C(=O)CCC2=O)CC1,-3.82
11,O=C([C@@H]1CCCO1)N1CCOCC2(CCN(Cc3cccnc3)C2)C1 (some centres undefined),-108
12,Cc1cc(C)n(-c2cncc(N3CCN(C(=O)C(C)C)CC3)n2)n1,-2.9
13,CN(C(=O)c1ccc(Cl)cc1)C1CCN(c2ccccn2)CC1,-21
14,CN(CCNC(=O)c1scnc1Cl)c1ccccc1,6.88
15,Cc1noc(C)c1C1CCCN1C(=O)CN1CC2(CCNCC2)OC1=O (centres undefined),-5.24
16,CN(C)S(=O)(=O)N1C[C@H]2CCC[C@@]2(COCC2CCOCC2)C1,7.45
17,CCOc1ccc(CN2CC[C@](C)(O)C(C)(C)C2)cn1,5.88
18,O=C1NC2(CCN(C(=O)N3CCOCC3)CC2)CC1c1cccnc1 (centres undefined),-128
19,COc1ccc(N2CCN(C(=O)NC(C)c3nncn3C)CC2)cc1 (centres undefined),-7.12
20,CC(c1ccc(F)cc1)n1ccnc1-c1cc2n(n1)CCCNC2 (centres undefined),2.36
21,N#Cc1ccc(CNc2ncc(C#N)cc2Cl)cc1,17.7
